Where two headings read alike, the source gives them in different places.

By half-life is commonly meant the time needed for the level to fall by half in the phase considered.

For data set [1] the following is noted: cited from earlier work.
For data set [2], the system named is rat embryo fibroblasts. Description: release of lactate dehydrogenase. Format: cell-based. To be noted: 72 h incubation, telavancin 90 mg/L, vancomycin 50 mg/L, oritavancin 25 mg/L (human Cmax), controls 13.4 ± 3.7%, n = 3. A digest of the protocol: (§1)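 LDH release into the culture medium was measured after exposure to the test compound to assess pericellular membrane integrity. J774 macrophages were grown in RPMI 1640 and rat embryo fibroblasts in Dulbecco's modified Eagle's medium, both with 10% fetal calf serum.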

Data set [3] deals with J774 macrophages. The conditions noted are these: cited from earlier work; for accumulation level in macrophages: recorded previously in the same conditions (macrophages, 24 h).
Another data set relates to J774 mouse macrophages. Description: total phospholipid and cholesterol content, macrophages. It counts as cell-based. The conditions noted are these: 24 h, telavancin 90 mg/L, vancomycin 50 mg/L, oritavancin 25 mg/L, n = 6–8; for total cholesterol content: control 72 ± 3 nmol/mg of protein; for total phospholipid content: control 204 ± 10 nmol/mg of protein.
Data set [4] has as its system rat embryo fibroblasts. Description: total phospholipid and cholesterol content, fibroblasts. Format: cell-based. The conditions noted are these: 72 h, telavancin 90 mg/L, vancomycin 50 mg/L, oritavancin 25 mg/L, n = 6–8; for total cholesterol content: control 130 ± 16 nmol/mg of protein; for total phospholipid content: control 295 ± 8 nmol/mg of protein.
Data set [5] concerns J774 macrophages. Description: release of lactate dehydrogenase. Format: cell-based, mouse. To be noted: 24 h incubation, telavancin 90 mg/L, vancomycin 50 mg/L, oritavancin 25 mg/L (human Cmax), controls 5.0 ± 0.2%, n = 3. A digest of the protocol:
as §1

Data set [6] relates to J774 macrophages. Description: electron microscopy with morphometric analysis of lysosomal changes, macrophages. The conditions noted are these: 24 h. Format: cell-based, mouse.
Data set [7] has as its system rat embryo fibroblasts. Description: electron microscopy with morphometric analysis of lysosomal changes, fibroblasts. It counts as cell-based. To be noted: 72 h.
For data set [8], the system named is J774 macrophages. The data set can be described thus: subcellular distribution by cell fractionation and isopycnic centrifugation. It counts as in vitro ADME, mouse. To be noted: 24 h, 90 mg/L. Summed up:
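J774 macrophages were exposed 24 h at 37°C to 90 mg/L labelled test compound in 10% serum medium. They were then scraped into 0.25 M sucrose/1 mM EGTA/3 mM imidazole pH 7.4 and homogenised. Low-speed spin gave unbroken cells/nuclei; high-speed spin split granules/membranes from supernatant. The granule fraction was run on an isopycnic sucrose gradient, with densities standardised 1.08–1.21. Radioactivity, protein and marker enzymes were measured, expressed as % recovered per fraction.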

Data set [9] has as its system J774 macrophages. The data set can be described thus: cellular uptake, accumulation and efflux. Format: in vitro ADME, mouse.
Data set [10] deals with rat embryo fibroblasts. The data set can be described thus: cellular uptake. It counts as in vitro ADME. The conditions noted are these: stated for both cell types.

Take `CN[C@H](CC(C)C)C(=O)N[C@H]1C(=O)N[C@@H](CC(N)=O)C(=O)N[C@H]2C(=O)N[C@H]3C(=O)N[C@H](C(=O)N[C@H](C(=O)O)c4cc(O)cc(O)c4-c4cc3ccc4O)[C@H](O)c3ccc(c(Cl)c3)Oc3cc2cc(c3O[C@@H]2O[C@H](CO)[C@@H](O)[C@H](O)[C@H]2O[C@H]2C[C@](C)(N)[C@H](O)[C@H](C)O2)Oc2ccc(cc2Cl)[C@H]1O` [vancomycin, Vancomycin]: the “human Cmax” value in data set [1] is 50 µg/mL. In addition, the “release of lactate dehydrogenase” value is given as 17.1 ± 1.3% with rat embryo fibroblasts [2] and 5.0 ± 1.5% in the data set on J774 macrophages [5]. Besides, the “accumulation level in macrophages” value in the data set with J774 macrophages [3] is ~8 fold. Besides, the total cholesterol content result in the data set on J774 mouse macrophages and in the data set on rat embryo fibroblasts [4] was “slight but not significant increase” throughout. In addition, the total phospholipid content result with J774 mouse macrophages and in the data set on rat embryo fibroblasts [4] was “Neither telavancin nor vancomycin caused detectable increase” throughout.
Consider Oritavancin, for which the “human Cmax” value in data set [1] is 25 µg/mL. Moreover, the results for the “release of lactate dehydrogenase” value with rat embryo fibroblasts [2] and in the data set with J774 macrophages [5] were 18.2 ± 3.0% and 15.5 ± 1.5%, respectively. Further, the “initial uptake clearance rate” value with J774 macrophages [3] (J774 macrophages) is listed as ~150 µL/mg of protein/h. In addition, the “accumulation level in macrophages” value with J774 macrophages [3] is reported as ~370 fold. The total cholesterol content result in the data set on J774 mouse macrophages is given as “marked, statistically significant increase”; in the data set on rat embryo fibroblasts [4], “marked, statistically significant increase”. Also, the total phospholipid content result in the data set with J774 mouse macrophages and in the data set on rat embryo fibroblasts [4] was “significant increases” throughout.
Regarding Telavancin, the “human Cmax” value in [1] was 90 µg/mL. For the same compound, the half-life in data set [1] (serum, once-daily administration) is recorded as 7.5 h. In addition, in [1] (within 8–24 h after systemic administration of therapeutic doses), the “cellular concentration in human alveolar macrophages” value is reported as ~ 50 mg/L. In addition, the “release of lactate dehydrogenase” value in the data set on rat embryo fibroblasts [2] stood at 16.9 ± 2.5%; in the data set with J774 macrophages [5], 4.9 ± 1.0%. Moreover, the “ultrastructural alterations (electron microscopy)” value in the data set on J774 macrophages [6] (J774 macrophages, 90 mg/L) was “enlargement of lysosomes that were filled with a pleiotropic material”; in the data set with rat embryo fibroblasts [7] (90 mg/L), “enlargement of lysosomes that were filled with a pleiotropic material”. Moreover, the “morphometric changes compared with vancomycin” value in the data set on J774 macrophages [6] (macrophages, 25 mg/L telavancin vs 50 mg/L vancomycin) was “changes similar to those seen with 50 mg/L vancomycin”; with rat embryo fibroblasts [7] (90 mg/L telavancin vs 50 mg/L vancomycin), “changes similar to those seen with 50 mg/L vancomycin”. Further, the “morphometric alterations compared with oritavancin” value in the data set on J774 macrophages [6] (macrophages, 90 mg/L telavancin vs 20 mg/L oritavancin) was “considerably milder than in cells incubated with 20 mg/L oritavancin”; in the data set on rat embryo fibroblasts [7] (90 mg/L telavancin vs 20 mg/L oritavancin) it was “considerably milder than in cells incubated with 20 mg/L oritavancin”. Moreover, the total cholesterol content entry in the data set with J774 mouse macrophages and in the data set on rat embryo fibroblasts [4] was “slight but not significant increase” throughout. The total phospholipid content result with J774 mouse macrophages and in the data set on rat embryo fibroblasts [4] was “Neither telavancin nor vancomycin caused detectable increase” in each case. Moreover, the “cell-associated drug recovered in supernatant fraction” value in the data set with J774 macrophages [8] (N-acetyl-β-glucosaminidase 6%) is reported as 10%. For the same compound, the “cell-associated drug recovered in unbroken cells/nuclei fraction” value with J774 macrophages [8] (N-acetyl-β-glucosaminidase 27%) is given as 35%. In the data set on J774 macrophages [8] (N-acetyl-β-glucosaminidase 67%), the “cell-associated drug recovered in granules/membranes fraction” value is recorded as 55%. Moreover, the “accumulation level in macrophages” value in the data set with J774 macrophages [9] (24 h) is ~45 fold. Besides, the “apparent rate of efflux relative to influx (fold lower)” value in the data set with J774 macrophages [9] (initial uptake 12 h at 90 mg/L, then drug-free medium for 24 h) is given as ~5.7 fold. In addition, in the data set with J774 macrophages [9] (medium not supplemented with calf serum, 5 h, 10–90 mg/L, data not shown), the “uptake rate without serum relative to with serum (fold faster)” value was ~ 1.7 fold. The “clearance rate (abstract)” value with J774 macrophages [9] (stated for both cell types) and in the data set on rat embryo fibroblasts [10] was ~10 mL/g of protein/h throughout.

Source of the values: paper PMC2386079 (Journal of Antimicrobial Chemotherapy, 2008).
